Assay results collected from several papers.
Compare with care: the assays were run in different laboratories.
ALK: ALK tyrosine kinase receptor (ALK, Homo sapiens, UniProt Q9UM73)
ALK L1196M: ALK tyrosine kinase receptor (ALK, Homo sapiens, UniProt Q9UM73, L1196M)

SMILES	target	test	conditions	endpoint	value
CC#CC(=O)N1CCC[C@H]1c1nc(-c2ccc(C(=O)Nc3ccccn3)cc2)c2c(N)nccn12	ALK tyrosine kinase receptor (ALK, Homo sapiens, UniProt Q9UM73, C1156Y)	enzyme activity, inhibitor	1 µM	inhibition	0%
CS(=O)(=O)c1ccccc1Nc1nc(Nc2ccnc(CO)c2)ncc1Cl	ALK	enzyme activity, inhibitor, radiometric	1 µM	remaining activity	10.2%
COc1ccc2[nH]c3c4[nH]c5ccc(OC)cc5c4c4c(c3c2c1)C(=O)NC4=O	ALK L1196M	binding	1 µM	remaining binding	70%
CNC(=O)c1ccccc1Nc1nc(Nc2ccc(CO)nc2)ncc1Cl	ALK	enzyme activity, inhibitor, radiometric	1 µM	remaining activity	2.92%
C1=C/COCc2cc(ccc2OCCN2CCCC2)Nc2nccc(n2)-c2cccc(c2)COC/1	ALK	binding	0.1 µM	remaining binding	73%
Cc1ccc(NC(=O)c2ccnc(C(F)(F)F)c2)cc1-c1cc(OCCO)nc(N2CCOCC2)c1	ALK	binding	1 µM	remaining binding	89%
C=CC(=O)N1CCC([C@@H]2CCNc3c(C(N)=O)c(-c4ccc(Oc5ccccc5)cc4)nn32)CC1	ALK L1196M	cell-free assay	1 µM	inhibition	19%
CS(=O)(=NC#N)c1ccccc1Nc1nc(Nc2ccc(CO)nc2)ncc1Cl (stereo not shown)	ALK	enzyme activity, inhibitor, radiometric	1 µM	remaining activity	23.4%
CN1CCN(C(=O)c2ccc(NC(=O)Nc3ccc(N(C)c4ccnc(Nc5ccc(CS(C)(=O)=O)cc5)n4)cc3)cc2)CC1	ALK L1196M	binding	1 µM	remaining binding	83%
CCCCC(=O)Nc1ccc(-c2ccc3ncn(CCC)c(=O)c3c2)cn1	ALK L1196M	binding, competition with immobilised ligand	0.5 µM	remaining binding	100%
CO[C@@H]1[C@H](N(C)C(=O)c2ccccc2)C[C@H]2O[C@]1(C)n1c3ccccc3c3c4c(c5c6ccccc6n2c5c31)C(=O)NC4	ALK	enzyme activity, inhibitor	1 µM	inhibition	54%
C#Cc1cnc(Nc2ccnc(CO)c2)nc1Nc1ccccc1S(C)(=O)=NC#N (stereo not shown)	ALK	enzyme activity, inhibitor, radiometric	1 µM	remaining activity	27.6%
COc1ccc2oc(-c3ccc4nc(N)oc4c3)c/c(=N\c3ccccc3NC(=O)CCN)c2c1	ALK	binding	1 µM	remaining binding	106%
